Measured values published in ChEMBL document CHEMBL4732120, “Discovery of novel PARP/PI3K dual inhibitors with high efficiency against BRCA-proficient triple negative breast cancer” (Eur J Med Chem, 2021).
pIC50: −log10 of the molar value.

Tests used:
MDA-MB-468 [1] = experiment: Induction of apoptosis in human MDA-MB-468 cells assessed as viable cells at 1 uM measured after 72 hrs by Annexin V-FITC/propidium iodide staining based flow cytometry (reference value: 95.2%); format: functional; conditions: read-out: Activity
[2] = molecular target: Phosphatidylinositol 4,5-bisphosphate 3-kinase catalytic subunit beta isoform (Homo sapiens, UniProt P42338); experiment: Inhibition of PI3Kbeta (unknown origin)
[3] = Intrinsic clearance in monkey liver microsomes measured after 1 hr; format: ADME, Macaca mulatta, Microsome; conditions: rhesus monkey, read-out: CLH
Method in brief: (§1)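 Compound incubated 1 h with mouse, rat, dog, monkey or human liver microsomes. Derived values were the elimination rate constant k, the elimination half-life T1/2 and the intrinsic clearance CLint.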

[4] = molecular target: T1, Phosphatidylinositol 4,5-bisphosphate 3-kinase catalytic subunit delta isoform (Homo sapiens, UniProt O00329); experiment: Inhibition of PI3Kdelta (unknown origin)
T1 sequence (O00329 whole entry): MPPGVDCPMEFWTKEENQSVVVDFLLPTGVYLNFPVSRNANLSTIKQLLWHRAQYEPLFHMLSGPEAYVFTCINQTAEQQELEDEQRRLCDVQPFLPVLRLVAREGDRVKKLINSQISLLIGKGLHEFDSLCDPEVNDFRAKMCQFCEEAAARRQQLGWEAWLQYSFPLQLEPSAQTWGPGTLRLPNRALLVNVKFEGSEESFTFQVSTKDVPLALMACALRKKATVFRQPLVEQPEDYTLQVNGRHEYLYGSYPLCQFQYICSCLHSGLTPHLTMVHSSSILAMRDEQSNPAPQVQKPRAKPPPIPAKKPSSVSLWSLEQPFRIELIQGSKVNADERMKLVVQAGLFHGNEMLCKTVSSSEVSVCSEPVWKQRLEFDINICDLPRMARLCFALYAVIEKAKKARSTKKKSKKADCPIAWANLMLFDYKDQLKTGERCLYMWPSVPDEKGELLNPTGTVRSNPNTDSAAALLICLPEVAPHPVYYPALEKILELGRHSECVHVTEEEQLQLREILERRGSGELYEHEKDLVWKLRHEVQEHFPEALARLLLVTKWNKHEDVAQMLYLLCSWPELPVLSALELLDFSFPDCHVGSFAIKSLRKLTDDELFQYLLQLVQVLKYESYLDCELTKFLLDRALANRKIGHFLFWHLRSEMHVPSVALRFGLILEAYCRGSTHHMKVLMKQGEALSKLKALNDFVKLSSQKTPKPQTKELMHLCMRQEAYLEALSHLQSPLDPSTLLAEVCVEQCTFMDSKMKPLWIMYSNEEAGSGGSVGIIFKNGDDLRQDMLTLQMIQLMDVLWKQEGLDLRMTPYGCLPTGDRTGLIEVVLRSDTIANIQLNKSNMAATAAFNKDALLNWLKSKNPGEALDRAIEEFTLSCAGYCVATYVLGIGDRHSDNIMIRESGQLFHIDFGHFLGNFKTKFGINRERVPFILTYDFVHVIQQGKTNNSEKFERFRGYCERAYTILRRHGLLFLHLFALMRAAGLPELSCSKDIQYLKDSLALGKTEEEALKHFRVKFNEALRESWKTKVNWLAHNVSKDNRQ

[5] = Toxicity in Sprague-Dawley rat assessed as change in body weight at 1000 mg/kg, po administered as single dose measured on day 7 (reference value: 298 +/- 14 g); format: organism-based; conditions: in vivo, 168 h, time 7 day
MDA-MB-468 [6] = experiment: Antiproliferative activity against human MDA-MB-468 cells measured after 7 days by Celltiter-glo assay; format: functional, cell-based; conditions: MDA-MB-468, 168 h
Method in brief: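 MDA-MB-468 cells grown in RPMI1640 with 10% FBS at 37 °C, 5% CO2. Seeded the day before dosing, grown 12 h, then exposed to a range of concentrations for 7 days. Viability read by CellTiter-Glo luminescence after 10 min at room temperature. Inhibition % = (1 − (RLU cpd − blank)/(RLU DMSO − blank)) × 100. IC50 from nonlinear regression of normalized dose-response.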

[7] = Apparent permeability across basolateral to apical side in human Caco2 cells assessed as drug recovery at 5 uM measured after 120 mins; format: ADME, cell-based; conditions: Caco-2, read-out: Drug recovery
Method in brief: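 Bidirectional permeability run, apical-to-basolateral and basolateral-to-apical. Test compound at 5 µM, incubated 120 min. Papp (10^-6 cm/s), recovery (%) and efflux ratio reported as the mean of two experiments.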

[8] = Intrinsic clearance in human liver microsomes measured after 1 hr; format: ADME, Microsome; conditions: read-out: CLH; method in brief: as §1
[9] = Elimination half life in mouse liver microsomes measured after 1 hr; format: ADME, Microsome; conditions: read-out: beta t1/2; method in brief: as §1
[10] = Intrinsic clearance in rat liver microsomes measured after 1 hr; format: ADME, Microsome; conditions: read-out: CLH; method in brief: as §1
[11] = Elimination half life in rat liver microsomes measured after 1 hr; format: ADME, Microsome; conditions: read-out: beta t1/2; method in brief: as §1
[12] = Elimination half life in human liver microsomes measured after 1 hr; format: ADME, Microsome; conditions: read-out: beta t1/2; method in brief: as §1

Sequence of Phosphatidylinositol 4,5-bisphosphate 3-kinase catalytic subunit beta isoform (P42338 whole entry, canonical isoform): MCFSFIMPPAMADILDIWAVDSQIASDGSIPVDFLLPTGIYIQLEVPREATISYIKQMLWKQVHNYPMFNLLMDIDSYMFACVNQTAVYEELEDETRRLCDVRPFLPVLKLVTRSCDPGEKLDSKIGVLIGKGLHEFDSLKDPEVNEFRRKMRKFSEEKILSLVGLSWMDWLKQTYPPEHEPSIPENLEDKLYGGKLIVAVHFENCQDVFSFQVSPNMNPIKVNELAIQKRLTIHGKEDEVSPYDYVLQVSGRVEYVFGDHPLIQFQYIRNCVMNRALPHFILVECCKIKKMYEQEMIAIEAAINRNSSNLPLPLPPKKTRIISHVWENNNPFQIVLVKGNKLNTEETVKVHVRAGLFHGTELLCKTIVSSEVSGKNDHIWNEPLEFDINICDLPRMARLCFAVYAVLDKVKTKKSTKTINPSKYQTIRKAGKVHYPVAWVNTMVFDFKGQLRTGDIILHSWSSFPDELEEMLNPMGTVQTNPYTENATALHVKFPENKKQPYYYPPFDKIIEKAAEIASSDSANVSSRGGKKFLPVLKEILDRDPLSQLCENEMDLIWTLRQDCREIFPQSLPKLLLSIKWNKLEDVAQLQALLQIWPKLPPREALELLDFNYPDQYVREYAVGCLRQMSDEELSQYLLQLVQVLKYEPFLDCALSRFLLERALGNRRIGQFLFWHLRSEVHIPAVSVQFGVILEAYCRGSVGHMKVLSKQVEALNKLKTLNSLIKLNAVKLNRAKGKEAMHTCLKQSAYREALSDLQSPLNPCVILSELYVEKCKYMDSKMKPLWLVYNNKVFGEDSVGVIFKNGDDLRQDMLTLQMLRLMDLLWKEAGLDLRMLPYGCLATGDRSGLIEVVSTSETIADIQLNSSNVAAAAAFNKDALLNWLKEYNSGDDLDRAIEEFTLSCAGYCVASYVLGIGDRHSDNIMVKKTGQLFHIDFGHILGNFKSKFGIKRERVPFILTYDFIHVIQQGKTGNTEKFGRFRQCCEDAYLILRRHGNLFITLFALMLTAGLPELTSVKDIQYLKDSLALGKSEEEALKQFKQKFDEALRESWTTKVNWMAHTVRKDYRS

NC(=O)c1cccc2cc(C(=O)N3CCN(c4nc(-c5cnc(NC(=O)CN6CCOCC6)cc5C(F)(F)F)nc(N5CCOCC5)n4)CC3)oc12
viability at 1 µM (MDA-MB-468 [1]): 67.2% | pIC50 [2]: 6.42 | microsomal CLint [3]: 30.7 µL/min/mg | pIC50 [4]: 6.71 | Activity [5]: 281 g | pIC50 (MDA-MB-468 [6]): 5.85 | recovery at 2 h, 5 µM [7]: 99.9% | microsomal CLint [8]: 14.7 µL/min/mg | half-life [9]: 17.4 min | microsomal CLint [10]: 32.9 µL/min/mg | half-life [11]: 42.2 min | half-life [12]: 107 min
